GPR7 antagonist: antagonists of human GPR7 (neuropeptides B/W receptor 1); P48145; hit rate 1.1% among 290,000; GPR7-expressing cells, fluorescence antagonist assay; inhibition, % at 4.4 µM; AID 1861; in the data active means inhibition above about 16%, passing the limit was not always enough;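 further: cells stimulated with the agonist NPW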
TAAR1 ag: human TAAR1 agonism; Q96RJ0; CHO RD-HGA16 TAAR1, Fluo-8 calcium fluorescence; vehicle wells 0%, saturating PEA agonist 100%; activation, % at 3 µM; hit rate 0.99% among 360,000; AID 624467;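 active means activation above the mean activation of all test compounds in the run plus 3 SD, cut at about 38% in these data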
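System: CHO RD-HGA16 cells carrying human TAAR1 plus Gα16; Incubation: 17-24 h seeding, 75 min 37 °C dye, 30 min RT; Measured by: Fluo-8 fluorescence, 5 s baseline then 140 s kinetic read; Control set: DMSO and PEA EC100; Replication: single well for each compound.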
DAGLB inhibitor: diacylglycerol lipase beta (human) inhibition; HEK293T DAGLB membrane lysate, EnzChek fluorogenic substrate; hit rate 0.059% among 340,000; AID 504411; Q8NCG7; inhibition, % at 5.17 µM; in the data active means inhibition above about 34%
Target sequence (Q8NCG7 whole entry, looked up): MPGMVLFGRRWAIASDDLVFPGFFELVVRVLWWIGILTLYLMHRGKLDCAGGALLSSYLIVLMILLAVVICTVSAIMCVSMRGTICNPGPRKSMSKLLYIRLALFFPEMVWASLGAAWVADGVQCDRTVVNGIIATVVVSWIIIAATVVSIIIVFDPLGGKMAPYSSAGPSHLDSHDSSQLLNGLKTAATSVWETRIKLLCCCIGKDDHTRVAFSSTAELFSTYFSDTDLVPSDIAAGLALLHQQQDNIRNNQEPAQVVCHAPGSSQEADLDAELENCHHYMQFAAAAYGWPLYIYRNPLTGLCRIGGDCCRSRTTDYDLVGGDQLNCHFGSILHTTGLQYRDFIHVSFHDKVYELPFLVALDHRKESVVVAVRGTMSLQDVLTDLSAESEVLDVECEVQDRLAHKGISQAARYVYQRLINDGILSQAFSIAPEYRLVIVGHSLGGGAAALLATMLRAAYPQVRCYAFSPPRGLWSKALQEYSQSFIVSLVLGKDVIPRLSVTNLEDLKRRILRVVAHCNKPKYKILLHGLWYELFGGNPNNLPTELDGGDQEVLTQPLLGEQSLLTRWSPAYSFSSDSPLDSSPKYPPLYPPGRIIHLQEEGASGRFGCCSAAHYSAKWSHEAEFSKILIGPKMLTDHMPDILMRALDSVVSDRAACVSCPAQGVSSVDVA
MPTP inh: permeability transition pore inhibition | hit rate 1.4% among 360,000 | isolated mouse mitochondria, Ca2+ swelling absorbance, 30 min | inhibition, % at 10 µM;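 active means inhibition of 50% or more, scaled per plate between neutral and stimulator controls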
TAAR1 antagonist: antagonists of human TAAR1; AID 624466; CHO RD-HGA16 TAAR1, Fluo-8 calcium fluorescence, antagonist; inhibition, % at 3 µM; Q96RJ0; hit rate 1.5% among 360,000;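 active means inhibition above a per-plate cutoff, the mean inhibition of test compounds on that plate plus 3 SD, cut at about 49% in these data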
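System: RD-HGA16 CHO cells with stable hTAAR1 and Gα16 | Probe or stimulus: EC80 β-phenethylamine stimulus | Dosing: 3 µM, single point | Times: Dye loading 75 min at 37 °C, then 30 min room temperature | Measured by: Fluo-8 calcium-sensitive fluorescence | Read-out basis: % inhibition of agonist calcium response | Replicates: n of 1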
Each line names hits and unclear results; the compound was inactive in the other large screens. In the library only some 4% were active in any assay of this set; here they are far more common.

CCCC(=O)Nc1ccc(C(=O)NNC(=S)NC(=O)c2cccs2)cc1	none
C=CCN1[C@@H](C)[C@@H](c2ccccc2)Oc2c(Cl)cccc2S1(=O)=O	none (no result: GPR7 antagonist, DAGLB inhibitor, MPTP inh)
CCCCn1c(N)c(N(CC(C)C)C(=O)CCNC(=O)c2ccccc2Cl)c(=O)[nH]c1=O	none (no result: GPR7 antagonist)
COc1ccc(CN2C(=O)CCC2(C)c2nnnn2Cc2ccccc2)cc1 (centres undefined)	none (no result: GPR7 antagonist, DAGLB inhibitor)
CSc1cccc(NC(=O)COC(=O)C2CCN(S(=O)(=O)c3ccccc3)CC2)c1	none (no result: GPR7 antagonist)
C=CCN1[C@@H](C)[C@H](c2ccccc2)Oc2cccc(NCC(C)C)c2S1(=O)=O	none (no result: GPR7 antagonist, DAGLB inhibitor, MPTP inh)
COc1ccc(OCC(=O)Nc2cccc(-c3nc4ccccc4o3)c2)cc1	TAAR1 antagonist 49
C[C@@H]1OC(C2CCCCC2)N(C)[C@H]2C[C@H]3c4[nH]c5cccc(-c6ccccc6)c5c4CCN3C(=O)[C@@H]12 (some centres undefined)	none (no result: GPR7 antagonist, DAGLB inhibitor, MPTP inh)
COc1ccc(CNC(=O)c2sc(=O)n(Cc3ccc(-c4ccccc4)cc3)c2C)cc1OC	TAAR1 antagonist 65 (no result: GPR7 antagonist, DAGLB inhibitor)
COc1ccc(CN2C[C@@H](CO)O[C@@H](n3cnc4c(NCCN(C)C)ncnc43)C2)cc1	none (no result: GPR7 antagonist, DAGLB inhibitor)
Cc1ccccc1NC(=O)C1(NC(=O)c2cccc(N3C(=O)CSC3c3ccccc3)c2)CCCCC1 (centres undefined)	GPR7 antagonist 20
COc1cc(C)nc(NCc2ccccc2)n1	none
O=C(CSc1nc2ccccc2c(=O)n1Cc1ccc(Cl)cc1)NCc1cccs1	none
COc1cc(CNC2CCCCCCC2)cc(Cl)c1OCC(N)=O	none
COc1ccccc1NC(=S)NCCSc1ccc(Cl)cc1	none
COC(=O)[C@@]12C[C@@H](CC(=O)NCC3CCCCC3)C(=O)N(Cc3ccco3)C1=CCC(C)(C)C2	none (no result: GPR7 antagonist, DAGLB inhibitor)
CN(Cc1ccccc1)C(=O)c1cccc(NC(=O)Cc2ccc([N+](=O)[O-])cc2)c1	none (no result: GPR7 antagonist)
C=CCC[C@H](Cc1ccc(F)cc1)C(=O)OC[C@H](Cc1c[nH]c2ccccc12)NC(=O)[C@@H](CC=C)CC(=O)N[C@H](CO)Cc1ccccc1	TAAR1 antagonist 56.7 (no result: GPR7 antagonist)
O=C(c1c[nH]c2ccccc12)N1CCN(Cc2ccccc2)CC1	GPR7 antagonist 18.2
Cc1nn(-c2ccc(F)cc2)c2nc(N)c(C#N)c(-c3ccc(O)c(O)c3)c12	TAAR1 antagonist 51
O=C(CCSCCC(=O)NN=Cc1ccccc1O)NN=Cc1ccccc1O	TAAR1 ag 43.6 (no result: GPR7 antagonist)
Cc1ccc(SCCNC(=S)Nc2cc(C)cc(C)c2)cc1	TAAR1 antagonist 65
c1csc(-c2csc3nc(CN4CCOCC4)nc(NCc4ccc5c(c4)OCO5)c23)c1	GPR7 antagonist 19
CCOC(=O)C1CCN(c2cc3c(cc2NC(=O)c2ccccc2Cl)n(C)c(=O)n3C)CC1	TAAR1 antagonist 56
CCOc1ccc(NC(=O)COC(=O)c2ccc3c(c2)C(=O)N(CCc2ccccc2)C3=O)cc1	TAAR1 ag 38.2
Cc1ccc(C(C)C)c(OCc2nn(CC(=O)c3ccc(Cl)cc3)c3[n+]2CCCCC3)c1	GPR7 antagonist 37.7
CC1(C)C[C@H](O)[C@]2(CO)CC[C@]3(C)C(=CCC4[C@@]5(C)CC[C@H](O)C(C)(C)C5CC[C@]43C)[C@@H]2C1 (some centres undefined)	none (no result: GPR7 antagonist)
Cc1ccc(C(=O)OCC(=O)N(CCc2ccccc2)Cc2ccccc2)cc1S(=O)(=O)N1CCOCC1	TAAR1 antagonist 50 (no result: GPR7 antagonist)
COC(=O)N1Cc2ccnnc2CC1c1ccccc1-c1ccccc1 (centres undefined)	none (no result: GPR7 antagonist, DAGLB inhibitor, MPTP inh)
C[C@H]1[C@@H]2C[C@@]3(O[C@H](c4ccc(C(F)(F)F)cc4)N=C3C[C@@H]1c1ccccc1)N(Cc1ccncc1)C2=O	none (no result: GPR7 antagonist, DAGLB inhibitor, MPTP inh)
Cc1ccc(NC(=O)NC2CCCCC2)cc1Cl	none
CC1CCCCC1NS(=O)(=O)c1ccc(S(=O)(=O)N2CCCC2)cc1 (centres undefined)	GPR7 antagonist 15
O=C(NCCc1c[nH]c2ccccc12)C(=O)c1c[nH]c2ccccc12	TAAR1 ag 40, TAAR1 antagonist 62
COCCn1c(-c2ccc(Cl)cc2)cnc1SCC(=O)NCc1cccs1	GPR7 antagonist 20
Nc1nc(-c2ccccc2)cn1N	none
Cc1ccc2c(=O)n3c(nc2c1)C(Cc1ccc(O)cc1)NC(=O)c1cccnc1-3 (centres undefined)	none (no result: GPR7 antagonist)
Clc1ccc(NNc2ccnc3cc(Cl)ccc23)cc1	none
CC(C)Cc1ccc(CN2CCCC(NC(=O)CSc3nncn3C)C2)cc1 (centres undefined)	none
C[C@@H](C(=O)NC1CCCCC1)N1C(=O)N2CCc3c([nH]c4ccccc34)[C@@]2(C)C1=O	none
CC(c1ccccc1)c1nnc(NC(=O)Nc2ccccc2F)s1 (centres undefined)	none
O=[N+]([O-])c1ccc(N2CCN(C(=S)Nc3ccc(F)cc3)CC2)cc1	none
N#Cc1c(NCCCO)nc(NCc2ccccc2)c2c1CCN(Cc1ccccc1)C2	TAAR1 antagonist 55
O=C(NCc1ccco1)c1ccccc1	none
Cc1ccc2c(c1)nnn2C1CCN(S(=O)(=O)c2ccc3ccccc3c2)CC1	none
CC1Nc2ncnc(N3CCc4ccccc4C3)c2N(Cc2ccccc2)C1=O (centres undefined)	TAAR1 ag 38.6 (no result: GPR7 antagonist, DAGLB inhibitor)
CC(=O)Nc1cc(-c2cccc(NS(C)(=O)=O)c2)cn2c(-c3ccc(F)c(Cl)c3)cnc12	none (no result: GPR7 antagonist, DAGLB inhibitor)
Cc1ccc(-c2cc(C(=O)N3CCCc4ccccc43)c3ccccc3n2)cc1	none
COC(=O)c1c(C)oc2ccc(N(C(=O)c3ccncc3)S(=O)(=O)c3ccc4ccccc4c3)cc12	TAAR1 antagonist 49.9
CCOC(=O)N1CCN(C(=O)C2CCN(C(=O)c3ccccc3C)CC2)CC1	TAAR1 ag 65.5 (no result: GPR7 antagonist)
Cc1ccc(C(=O)N2CCC3(CC2)Oc2ccc(Cl)cc2C(=O)C32CC(c3cccnc3)=NO2)s1 (centres undefined)	none (no result: GPR7 antagonist)
O=C(/C=C/c1ccc(OC(F)F)cc1)Nc1cccc(S(=O)(=O)NC2=NCCCCC2)c1	TAAR1 antagonist 62
COc1ccc(C(=O)C(CCC(CNC(C)(C)C)C(=O)c2ccc(OC)cc2)CNC(C)(C)C)cc1 (centres undefined)	GPR7 antagonist 79.3
O=C(CN(c1cccc(C(F)(F)F)c1)S(=O)(=O)c1ccc(Cl)c([N+](=O)[O-])c1)NCc1ccccc1	GPR7 antagonist 41
COc1ccc(S(=O)(=O)CC(=O)c2cc3cc(Br)ccc3oc2=O)cc1	TAAR1 ag 42.4
COc1ccc(C(O)c2ncc(-c3ccccc3C)[nH]2)cc1F (centres undefined)	none (no result: GPR7 antagonist, DAGLB inhibitor)
COc1ccc(-c2csc(NCCc3nc4cc(Cl)c(Cl)cc4n3CCCO)n2)cc1	TAAR1 antagonist 55 (no result: GPR7 antagonist)
COc1ccc(OC2C(=O)N(Cc3ccc4c(c3)OCO4)C2c2sccc2C)cc1 (centres undefined)	TAAR1 antagonist 50
COCC(=O)N(C)C[C@H]1Oc2ncc(Br)cc2C(=O)N([C@@H](C)CO)C[C@H]1C	none (no result: GPR7 antagonist)
Cc1ccccc1CN1[C@@H](C)[C@H](c2ccccc2)Oc2cccc(NCC(C)C)c2S1(=O)=O	none (no result: GPR7 antagonist, DAGLB inhibitor, MPTP inh)
O=C(NCc1ccc(Cl)cc1)c1ccc(-n2cccn2)nc1	TAAR1 ag 41.0

Screens: PubChem, several laboratories
